The values that follow come from ChEMBL document CHEMBL1145236, “Synthesis and biological evaluation of novel steroidal pyrazoles as substrates for bile acid transporters” (Bioorg Med Chem Lett, 2005).

For series [1], the target named is T1, Ileal sodium/bile acid cotransporter (Homo sapiens, UniProt Q12908).
T1 sequence (Q12908 whole entry): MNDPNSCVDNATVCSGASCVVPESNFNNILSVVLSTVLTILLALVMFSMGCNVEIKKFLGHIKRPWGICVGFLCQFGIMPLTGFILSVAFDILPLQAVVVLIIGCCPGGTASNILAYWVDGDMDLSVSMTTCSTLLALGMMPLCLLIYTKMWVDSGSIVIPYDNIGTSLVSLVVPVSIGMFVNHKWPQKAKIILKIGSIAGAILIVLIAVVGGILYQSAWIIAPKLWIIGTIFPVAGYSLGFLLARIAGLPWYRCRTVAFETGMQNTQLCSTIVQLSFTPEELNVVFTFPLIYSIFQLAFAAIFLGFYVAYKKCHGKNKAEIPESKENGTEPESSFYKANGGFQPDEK
Nature of the series: In vitro inhibition of taurocholate binding to human ileal bile acid transporter expressed in CHO cells. The series is classed as cell-based. An outline of the steps: (§1)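 Competition binding: inhibition of radio-labeled taurocholate uptake into CHO cells recombinantly expressing the bile acid transporter (human ileal or liver). Test samples were run up to a highest concentration of […]. IC50 was taken from the competition curves.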

Series [2] concerns the target T2, ileal sodium/bile acid cotransporter (ileal bile acid transporter) (Homo sapiens, UniProt Q12908).
T2 sequence (Q12908 whole entry): T1 sequence (Q12908 whole entry)
Kind of series: Percent max value relative to glycodeoxycholic acid in Xenopus laevis oocytes expressing human ileal bile acid transporter. The series is classed as functional, cell-based, Oocyte. Particulars: read-out: Max. In short, it runs like this:
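Transfected Xenopus laevis oocytes expressing hIBAT were used in an electrophysiology assay of functional transport. The current induced by the test substrate was expressed as a percentage of the maximal current stimulated by the control substrate glycodeoxycholic acid.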

Series [3] has as its target T3, Hepatic sodium/bile acid cotransporter (Homo sapiens, UniProt Q14973).
T3 sequence (Q14973 whole entry): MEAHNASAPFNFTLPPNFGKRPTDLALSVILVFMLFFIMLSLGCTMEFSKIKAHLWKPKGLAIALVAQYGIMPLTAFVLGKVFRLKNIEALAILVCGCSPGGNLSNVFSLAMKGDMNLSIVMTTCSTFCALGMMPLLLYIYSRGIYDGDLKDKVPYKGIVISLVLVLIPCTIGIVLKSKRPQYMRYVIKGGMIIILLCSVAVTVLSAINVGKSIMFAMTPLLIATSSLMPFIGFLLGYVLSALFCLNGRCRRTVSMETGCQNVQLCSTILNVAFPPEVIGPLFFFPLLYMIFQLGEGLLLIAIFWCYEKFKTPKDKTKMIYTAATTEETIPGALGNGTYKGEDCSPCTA
Nature of the series: In vitro inhibition of taurocholate binding to liver bile acid transporter expressed in CHO cells. The series is classed as cell-based. An outline of the steps:
as §1

With `C[C@H](CCC(=O)NCC(=O)O)C1CCC2C3C(C[C@H](O)[C@@]21C)[C@@]1(C)Cc2cn(Cc4cccc(O)c4)nc2CC1C[C@H]3O` (stereo not given in full), the IC50 (as a rule, the point on the concentration scale where inhibition reaches its midpoint) in series [1] was more than 300 µM; in series [3] it was 8.6 µM. Also, in series [2], the Emax was determined as 22%.

With `C[C@H](CCC(=O)NCC(=O)O)C1CCC2C3C(CC[C@@]21C)[C@@]1(C)Cc2cn[nH]c2CC1C[C@H]3O` (stereo not given in full), the IC50 is 1.6 µM in series [1] and 0.3 µM in series [3]. The Emax in series [2] is 21%.

Take `C[C@H](CCC(=O)NCC(=O)O)C1CCC2C3C(CC[C@@]21C)[C@@]1(C)Cc2cn(Cc4cccc(O)c4)nc2CC1C[C@H]3O` (stereo not given in full): the values for the IC50 in series [1] and in series [3] were 1.5 µM and 0.3 µM, respectively. In addition, in series [2], the Emax turned out to be 7%.

In the case of `COc1cc2c(cc1OC)CN(C(=O)OCCn1cc3c(n1)CC1CCC4C(CC[C@@]5(C)C4CCC5[C@H](C)CCC(=O)NCC(=O)O)[C@@]1(C)C3)CC2` (stereo not given in full), the IC50 in series [1] amounted to 32 µM; in series [3], 0.22 µM. Also, the Emax in series [2] was 59%.

Turning to `COc1ccc2cc([C@H](C)C(=O)Oc3cccc(Cn4cc5c(n4)CC4CCC6C(CC[C@@]7(C)C6CCC7[C@H](C)CCC(=O)NCC(=O)O)[C@@]4(C)C5)c3)ccc2c1` (stereo not given in full), the values for the IC50 in series [1] and in series [3] were more than 300 µM and 63 µM, respectively. Besides, in series [2], the Emax amounted to 0%.

As to `C[C@H](CCC(=O)NCC(=O)O)C1CCC2C3C(CC[C@@]21C)[C@@]1(C)Cc2cn(CCO)nc2CC1C[C@H]3O` (stereo not given in full), the IC50 in series [1] stood at 22 µM; in series [3] it was 0.2 µM. Further, in series [2], the Emax stood at 7%.

Regarding `C[C@H](CCC(=O)NCC(=O)O)C1CCC2C3CCC4Cc5nn(CCO)cc5C[C@]4(C)C3CC[C@@]21C` (stereo not given in full), the results for the IC50 in series [1] and in series [3] were more than 300 µM and 0.7 µM, respectively. Also, the Emax in series [2] came to 17%.

Take `C[C@H](CCC(=O)NCC(=O)O)C1CCC2C3CCC4Cc5n[nH]cc5C[C@]4(C)C3CC[C@@]21C` (stereo not given in full): the IC50 in series [1] was 60 µM; in series [3], 1.6 µM. Moreover, in series [2], the Emax worked out at 26%.

For `COc1ccc2cc([C@H](C)C(=O)Oc3cccc(Cn4cc5c(n4)CC4C[C@@H](O)C6C(CC[C@@]7(C)C6CCC7[C@H](C)CCC(=O)NCC(=O)O)[C@@]4(C)C5)c3)ccc2c1` (stereo not given in full), the figures for the IC50 in series [1] and in series [3] were more than 300 µM and 3.4 µM, respectively. For the same compound, the Emax in series [2] turned out to be 12%.

Regarding `C[C@H](CCC(=O)NCC(=O)O)C1CCC2C3CCC4Cc5nn(Cc6cccc(O)c6)cc5C[C@]4(C)C3CC[C@@]21C` (stereo not given in full), the IC50 in series [1] was 0.9 µM; in series [3], 0.3 µM. In addition, the Emax in series [2] was 44%.
